This is an account of results in ChEMBL document CHEMBL1126973, “Synthesis and tubulin binding of novel C-10 analogues of colchicine” (J Med Chem, 1993).

The structures appear in SMILES notation.

Holding throughout (assay type): functional
The species entered for test [1] is Mus musculus. As to the kind of experiment: Concentration required to effect a 50% reduction in microtubule polymerization. The settings on record: read-out: I50. Summed up:
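GTP was added to 1 mM final and the sample warmed to 37 °C. Turbidity was followed at 400 nm, and percent inhibition was taken from plateau absorbance versus a no-ligand control. I50 was interpolated from the inhibition–concentration plot.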

Test [2] is filed under the species Mus musculus. Nature of the test: Percent inhibition of [3H]-colchicine binding to tubulin with molar ratio of 1:1 (inhibitor: [3H]-colchicine). An outline of the steps:
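5 µM ligand, 5 µM tubulin and 5 µM [3H]colchicine in PMEG buffer (PME plus 0.1 mM GTP) were incubated 1.5 h at 37 °C, then quenched on ice. Bound label was separated by centrifuged G-50 gel filtration and counted by scintillation. Percent inhibition is relative to a no-ligand control, run in quadruplicate and averaged.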

For test [3], the species on record is Mus musculus. As to the kind of experiment: Percent inhibition of [3H]colchicine binding to tubulin with molar ratio of 1:10 (inhibitor: [3H]colchicine).

Broadly, the Inhibition is how much of the control response was suppressed. Consider `CCC(C)c1ccc2c(cc1=O)[C@@H](NC(C)=O)CCc1cc(OC)c(OC)c(OC)c1-2` (some centres not stated), for which the IC50 in the test filed under Mus musculus [1] worked out at 10 µM. The Inhibition in the test filed under Mus musculus [2] is on record as 19.6%; in the test filed under Mus musculus [3], 57.1%.

Consider `COc1cc2c(c(OC)c1OC)-c1ccc(I)c(=O)cc1[C@@H](NC(C)=O)CC2`, for which the IC50 in the test listed under Mus musculus [1] was 3.8 µM. Further, the Inhibition amounted to 74% in the test filed under Mus musculus [2] and 98.3% in the test listed under Mus musculus [3].

Take `COc1cc2c(c(OC)c1OC)-c1ccc(OC(C)C)c(=O)cc1[C@@H](NC(C)=O)CC2`: the IC50 in the test filed under Mus musculus [1] was 23 µM. Further, the Inhibition in the test listed under Mus musculus [2] was 10.1%; in the test listed under Mus musculus [3], 50.5%.

For the compound `COc1cc2c(c(OC)c1OC)-c1ccc(Br)c(=O)cc1[C@@H](NC(C)=O)CC2`, the IC50 in the test listed under Mus musculus [1] amounted to 3.3 µM. Also, the figures for the Inhibition in the test listed under Mus musculus [2] and in the test listed under Mus musculus [3] were 59.4% and 97.4%, respectively.

`COc1cc2c(c(OC)c1OC)-c1ccc(C(C)C)c(=O)cc1[C@@H](NC(C)=O)CC2`: the IC50 in the test filed under Mus musculus [1] was found to be 4.2 µM. Besides, the Inhibition in the test listed under Mus musculus [2] is 44.9%; in the test listed under Mus musculus [3] it was 90%.

For the compound `COc1cc2c(c(OC)c1OC)-c1ccc(C(C)(C)C)c(=O)cc1[C@@H](NC(C)=O)CC2`, the IC50 in the test filed under Mus musculus [1] was 4.2 µM. Further, the Inhibition in the test listed under Mus musculus [2] was found to be 21.9%; in the test listed under Mus musculus [3] it was 69.4%.

As for `COc1cc2c(c(OC)c1OC)-c1ccc(N=[N+]=[N-])c(=O)cc1[C@@H](NC(C)=O)CC2`, in the test listed under Mus musculus [1], the IC50 came to 4.2 µM. For the same compound, the Inhibition came to 51.1% in the test listed under Mus musculus [2] and 95.8% in the test filed under Mus musculus [3].

In the case of `CCc1ccc2c(cc1=O)[C@@H](NC(C)=O)CCc1cc(OC)c(OC)c(OC)c1-2`, the IC50 in the test listed under Mus musculus [1] was determined as 4.2 µM. The Inhibition in the test listed under Mus musculus [2] is recorded as 54.9%; in the test filed under Mus musculus [3], 96.5%.

Consider `CCOc1ccc2c(cc1=O)[C@@H](NC(C)=O)CCc1cc(OC)c(OC)c(OC)c1-2`, for which, in the test filed under Mus musculus [1], the IC50 turned out to be 6.1 µM. For the same compound, the Inhibition in the test filed under Mus musculus [2] came to 24.6%; in the test listed under Mus musculus [3], 75%.

With `COc1cc2c(c(OC)c1OC)-c1ccc(-c3ccccc3)c(=O)cc1[C@@H](NC(C)=O)CC2`, in the test filed under Mus musculus [1], the IC50 was found to be 57 µM. Moreover, the Inhibition in the test listed under Mus musculus [2] was 10.6%; in the test filed under Mus musculus [3] it was 25.6%.

For `COc1cc2c(c(OC)c1OC)-c1ccc(Cl)c(=O)cc1[C@@H](NC(C)=O)CC2`, the IC50 in the test listed under Mus musculus [1] came to 3.7 µM. Besides, the Inhibition in the test filed under Mus musculus [2] is listed as 57.2%; in the test filed under Mus musculus [3], 96.2%.

As for `CCCCc1ccc2c(cc1=O)[C@@H](NC(C)=O)CCc1cc(OC)c(OC)c(OC)c1-2`, the IC50 in the test filed under Mus musculus [1] was found to be 26 µM. Also, the Inhibition in the test filed under Mus musculus [2] is 13.9%; in the test listed under Mus musculus [3], 24.7%.

Regarding `COc1cc2c(c(OC)c1OC)-c1ccc(C)c(=O)cc1[C@@H](NC(C)=O)CC2`, the IC50 in the test filed under Mus musculus [1] came out at 4.1 µM. For the same compound, the results for the Inhibition in the test listed under Mus musculus [2] and in the test filed under Mus musculus [3] were 56.6% and 96.7%, respectively.

With `CCCOc1ccc2c(cc1=O)[C@@H](NC(C)=O)CCc1cc(OC)c(OC)c(OC)c1-2`, the IC50 in the test filed under Mus musculus [1] amounted to 11 µM. Further, the Inhibition in the test filed under Mus musculus [2] is recorded as 16.6%; in the test filed under Mus musculus [3], 54.8%.

For `COc1cc2c(c(OC)c1OC)-c1ccc(CC(C)C)c(=O)cc1[C@@H](NC(C)=O)CC2`, the IC50 in the test listed under Mus musculus [1] was determined as 8.5 µM. Besides, the Inhibition in the test filed under Mus musculus [2] stood at 13.4%; in the test listed under Mus musculus [3], 36.7%.

As to `CCCc1ccc2c(cc1=O)[C@@H](NC(C)=O)CCc1cc(OC)c(OC)c(OC)c1-2`, in the test filed under Mus musculus [1], the IC50 stood at 3.5 µM. In addition, the Inhibition in the test filed under Mus musculus [2] is 41.7%; in the test listed under Mus musculus [3], 89.2%.

In the case of `COc1cc2c(c(OC)c1OC)-c1ccc(F)c(=O)cc1[C@@H](NC(C)=O)CC2`, the IC50 in the test listed under Mus musculus [1] was found to be 8.2 µM. Further, the figures for the Inhibition in the test filed under Mus musculus [2] and in the test listed under Mus musculus [3] were 11% and 50.2%, respectively.

For the compound `COc1cc2c(c(OC)c1OC)-c1cccc(=O)cc1[C@@H](NC(C)=O)CC2` [CHOLCHICIDE], the IC50 in the test listed under Mus musculus [1] was 7.9 µM. The Inhibition in the test filed under Mus musculus [2] turned out to be 13.2%; in the test listed under Mus musculus [3], 53.7%.

For the compound `COc1cc2c(c(OC)c1OC)-c1ccc(OC)c(=O)cc1[C@@H](NC(C)=O)CC2` [COLCHICINE], the IC50 in the test filed under Mus musculus [1] was 5.1 µM. Also, the Inhibition in the test listed under Mus musculus [2] amounted to 37.2%; in the test listed under Mus musculus [3], 89.7%.
